Key:
[1] = system: Plasmodium falciparum; assay: Antiplasmodial activity against chloroquine-resistant Plasmodium falciparum W2 infected in human erythrocyte after 48 hrs by flow cytometry; assay type: functional, organism-based
In short: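 W2 strain (chloroquine-, pyrimethamine- and proguanil-resistant) kept in RPMI 1640 with 25 mM HEPES, 25 mM NaHCO3 and 10% A+ human serum. Cultures held at 37 °C under 10% O2, 6% CO2, 84% N2. Assay wells at 2% haematocrit; compounds added in DMSO or water. Incubated 48 h with no medium change. Infected erythrocytes counted by hydroethidine flow cytometry. IC50 taken from three independent experiments.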

[2] = Selectivity index, ratio of IC50 for human K562 cells to IC50 for chloroquine-resistant Plasmodium falciparum W2
[3] = system: K562; assay: Cytotoxicity against human K562 cells after 72 hrs by flow cytometry; assay type: functional, cell-based
In short: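 Cells were treated with a concentration range for 72 h at 37 °C, 6% CO2, with solvent and doxorubicin controls, and wells were checked for precipitate. Cells were stained with propidium iodide and live cells counted by flow cytometry. IC50 is the concentration giving a 50% decrease in proliferation versus control, from nonlinear regression of dose–response curves, mean of three independent experiments.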

[4] = Selectivity index, ratio of IC50 for human HepG2 cells to IC50 for chloroquine-resistant Plasmodium falciparum W2
[5] = system: HepG2; assay: Cytotoxicity against human HepG2 cells after 72 hrs by MTT assay; assay type: cell-based
In short: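 Cells in RPMI with 10% FBS, glutamine and penicillin/streptomycin were grown 24 h at 37 °C, 6% CO2, then exposed to a concentration range for 72 h. Wells were checked microscopically for precipitate. MTT (5 mg/mL in PBS) was added in serum-free medium for 2 h, formazan dissolved in DMSO, and absorbance read at 570 nm (630 nm reference). Viability is % of untreated control; the 50% cytotoxic concentration comes from the dose–response curve, mean of three experiments.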

[6] = system: Toxoplasma gondii; assay: Antitoxoplasmic activity against Toxoplasma gondii PRU-betaGal tachyzoite after 96 hrs by colorimetric microtiter assay; assay type: functional, organism-based
In short: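 Confluent HFF monolayers (10⁴ cells seeded per well) in phenol red-free RPMI 1640 with 10% FCS and glutamine/penicillin–streptomycin were infected with 2×10³ tachyzoites per well for 3 h at 37 °C, 6% CO2. Compounds in DMSO (<0.5% v/v) were added in triplicate for 96 h. CPRG was then added for 24 h and β-galactosidase read at 570/630 nm, blanked on uninfected wells. IC50 from three independent experiments.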

[7] = system: Leishmania donovani; assay: Antileishmanial activity against GFP-transfected Leishmania donovani HOM/IN/01/2001 promastigotes after 72 hrs; assay type: functional, organism-based; conditions: HOM/IN/01/2001, 72 h
In short: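 GFP-expressing promastigotes at 10⁵ parasites/mL in medium with 10% FCS and G418, exposed in duplicate to a concentration range of compounds in DMSO (final <0.5% v/v) for 72 h at 27 °C. DMSO and amphotericin B controls were included. Growth was read by flow cytometry (488 nm argon laser, green FL1 fluorescence). The IC50 is the 50% growth decrease, from three independent experiments.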

[8] = Plasmodium falciparum, W2, 48 h, read-out: IC50
[9] = Homo sapiens, K562, 72 h, read-out: IC50
[10] = Homo sapiens, HepG2, 72 h, read-out: IC50

With Cc1ccc(S(=O)(=O)Cc2nc(Nc3ccccc3Cl)c3ccccc3n2)cc1 the IC50 [1, 8] was 14 µM, the “Ratio IC50” value [2] was 1.7 and the IC50 [3, 9] was 24 µM. The “Ratio IC50” value [4] was over 3.6 and the IC50 [5, 10] was over 50 µM.
In the case of Cc1ccc(S(=O)(=O)Cc2nc(Nc3ccc(F)cc3)c3cc([N+](=O)[O-])ccc3n2)cc1, the IC50 [6] is reported as over 25 µM, the IC50 [1, 8] is reported as 2.2 µM and the “Ratio IC50” value [2] is reported as over 57. The IC50 [3, 9] was over 125 µM, the “Ratio IC50” value [4] was over 23 and the IC50 [5, 10] was over 50 µM. The IC50 [7] was over 25 µM.
For CC(C)=Cc1nc(Nc2cccc(Br)c2)c2cc([N+](=O)[O-])ccc2n1, the IC50 [1, 8] was 7.5 µM, the “Ratio IC50” value [2] was over 8 and the IC50 [3, 9] was over 62 µM. The “Ratio IC50” value [4] was over 2 and the IC50 [5, 10] was over 15 µM.
In the case of Cc1ccc(S(=O)(=O)Cc2nc(Nc3cccc(Br)c3)c3cc([N+](=O)[O-])ccc3n2)cc1, the IC50 [1] is reported as “ND(Insoluble)”, the IC50 ([3]; k562) is reported as “ND(Insoluble)” and the IC50 ([5]; hepg2) is reported as “ND(Insoluble)”.
With CC(C)=Cc1nc(Nc2ccccc2)c2cc([N+](=O)[O-])ccc2n1 the IC50 [1, 8] was 17 µM, the “Ratio IC50” value [2] was over 7 and the IC50 [3, 9] was over 125 µM. For the same compound, the “Ratio IC50” value [4] was 2.9 and the IC50 [5, 10] was 50 µM.
With Cc1ccc(S(=O)(=O)Cc2nc(Nc3cccc(C(F)(F)F)c3)c3cc([N+](=O)[O-])ccc3n2)cc1 the IC50 [6] was over 25 µM, the IC50 [1, 8] was 0.95 µM and the “Ratio IC50” value [2] was over 131. For the same compound, the IC50 [3, 9] was over 125 µM, the “Ratio IC50” value [4] was over 105 and the IC50 [5, 10] was over 100 µM. The IC50 [7] was 24 µM.
In the case of Cc1ccc(S(=O)(=O)Cc2nc(Nc3cccc(C(F)(F)F)c3)c3ccccc3n2)cc1, the IC50 [1, 8] is reported as 15 µM, the “Ratio IC50” value [2] is reported as over 1.7 and the IC50 [3, 9] is reported as over 25 µM. The “Ratio IC50” value [4] was over 1.7 and the IC50 [5, 10] was over 25 µM.
For CC(C)=Cc1nc(Nc2cccc(C(F)(F)F)c2)c2cc([N+](=O)[O-])ccc2n1, the IC50 [1, 8] was 3.2 µM, the “Ratio IC50” value [2] was over 39 and the IC50 [3, 9] was over 125 µM. For the same compound, the “Ratio IC50” value [4] was 31.3 and the IC50 [5, 10] was over 100 µM.
With Cc1ccc(S(=O)(=O)Cc2nc(Nc3ccccc3)c3ccccc3n2)cc1 the IC50 [1] was “ND(Insoluble)”, the IC50 ([3]; k562) was “ND(Insoluble)” and the IC50 ([5]; hepg2) was “ND(Insoluble)”.
For Cc1ccc(S(=O)(=O)Cc2nc(Nc3cccc(Cl)c3)c3cc([N+](=O)[O-])ccc3n2)cc1, the IC50 [6] was over 25 µM, the IC50 [1, 8] was 1.3 µM and the “Ratio IC50” value [2] was over 96. The IC50 [3, 9] was over 125 µM, the “Ratio IC50” value [4] was over 77 and the IC50 [5, 10] was over 100 µM. It also gave an IC50 [7] of 11 µM.
For Cc1ccc(S(=O)(=O)Cc2nc(Nc3cccc(Br)c3)c3ccccc3n2)cc1, the IC50 [1, 8] was 13 µM, the “Ratio IC50” value [2] was over 1.2 and the IC50 [3, 9] was over 15 µM. The “Ratio IC50” value [4] was over 1.2 and the IC50 [5, 10] was over 15 µM.
With Cc1ccc(S(=O)(=O)Cc2nc(Nc3ccccc3)c3cc([N+](=O)[O-])ccc3n2)cc1 the IC50 [1, 8] was 5 µM, the “Ratio IC50” value [2] was over 25 and the IC50 [3, 9] was over 125 µM. The “Ratio IC50” value [4] was over 5 and the IC50 [5, 10] was over 25 µM.
For Cc1ccc(S(=O)(=O)Cc2nc(Nc3ccc(F)cc3)c3ccccc3n2)cc1, the IC50 [1, 8] was 20 µM, the “Ratio IC50” value [2] was over 1 and the IC50 [3, 9] was over 20 µM. For the same compound, the “Ratio IC50” value [4] was over 0.75 and the IC50 [5, 10] was over 15 µM.
In the case of CC(C)=Cc1nc(Nc2ccc(F)cc2)c2cc([N+](=O)[O-])ccc2n1, the IC50 [1, 8] is reported as 5.6 µM, the “Ratio IC50” value [2] is reported as over 11 and the IC50 [3, 9] is reported as over 62 µM. The “Ratio IC50” value [4] was 4.8 and the IC50 [5, 10] was 27 µM.
C[C@@H]1[C@H](O)[C@@H](C)/C=C/C=C/C=C/C=C/C=C/C=C/C=C/[C@H](O[C@@H]2O[C@H](C)[C@@H](O)[C@H](N)[C@@H]2O)C[C@@H]2O[C@](O)(C[C@@H](O)C[C@@H](O)[C@H](O)CC[C@@H](O)C[C@@H](O)CC(=O)O[C@H]1C)C[C@H](O)[C@H]2C(=O)O [AMPHOTERICIN B] showed an IC50 [7] of 0.06 µM.
COc1cccc2c1C(=O)c1c(O)c3c(c(O)c1C2=O)C[C@@](O)(C(=O)CO)C[C@@H]3O[C@H]1C[C@H](N)[C@H](O)[C@H](C)O1 [DOXORUBICIN] gave an IC50 [5, 10] of 0.2 µM.
With C[C@H]1c2cccc(O)c2C(=O)C2=C(O)[C@]3(O)C(=O)C(C(N)=O)=C(O)[C@@H](N(C)C)[C@@H]3[C@@H](O)[C@@H]21.O [DOXYCYCLINE] the “Ratio IC50” value [2] was 2.3 and the “Ratio IC50” value [4] was 3.1.
For CCc1nc(N)nc(N)c1-c1ccc(Cl)cc1 [PYRIMETHAMINE], the IC50 [6] was 1.5 µM.
